Source: ChEMBL document CHEMBL3244412, “Benzopyrones. 14. Synthesis and antiallergic properties of some N-tetrazolylcarboxamides and related compounds” (1978)
In brackets after ≈: the same amount, converted by molar mass.

Tests used:
[1] = Antianaphylactic activity in rat mast cells assessed as inhibition of DNP-ovalbumin-induced histamine release after 15 mins by superfusion assay; type: functional; conditions: Mast cell, 0.25 h, read-out: ED50 (the source's name)
In short: (§1)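 Peritoneal and pleural cells from male albino rats were washed, sensitized with 1:10 rat reaginic anti-DNP-ovalbumin serum for 2 h at 37 °C, and resuspended at 1.2-1.7 × 10⁵ mast cells/mL. Compound and DNP-ovalbumin were added together and incubated for 15 min at 37 °C. Supernatant (free) and lysed-cell (residual) histamine were assayed by guinea pig ileum superfusion bioassay. Inhibition of net histamine release was used to derive EC50 from dose ranging against the reference compound.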

[2] = Antianaphylactic activity in rat mast cells assessed as inhibition of DNP-ovalbumin-induced histamine release after 15 mins by superfusion assay relative to 4-oxo-N-(5-tetrazolyl)-4H-l-benzopyran-2-carboxamide; type: functional, Mast cell; in short: as §1
Rattus norvegicus = test: Antiallergic activity in rat assessed as inhibition of DNP-ovalbumin-induced passive cutaneous anaphylaxis at 1 mg/kg, iv after 30 mins relative to control; type: functional; conditions: for inhibition in vivo at 1 mg/kg: Rattus norvegicus, iv, 0.5 h
In short: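 Female albino rats (groups of four) were shaved and sensitized by dorsal intradermal injection of 0.1 mL diluted rat reaginic anti-DNP-ovalbumin serum, raised with Bordetella pertussis adjuvant. After 48 h they were challenged iv with 2 mg DNP-ovalbumin in 0.5 mL 1% Evans blue/saline, with the compound given iv in aqueous solution at the same time. After 30 min, skin weals were scored visually on a 5-point scale; % inhibition was taken versus vehicle controls.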

SMILES | EC50 [1] [µg/mL] | fold change (potency relative to reference compound) [2] | inhibition in vivo at 1 mg/kg (Rattus norvegicus) [%] | inhibition (INH) (Rattus norvegicus) [%]
O=C(Nc1nc[nH]n1)c1cc(=O)c2ccccc2o1 | 5 (≈ 19.5 µM) | 0.002 | 0 | 
O=C(Nc1nnn[nH]1)c1cc2ccccc2c(=O)o1 | > 18 | <0.005 | 0 | 
O=C(Nc1nnn[nH]1)c1cccc2c(=O)c3ccccc3[nH]c12 | 0.65 (≈ 2.12 µM) | 0.14 | 90 | 
Cc1c(C(=O)Nc2nnn[nH]2)oc2ccccc2c1=O | 0.4 (≈ 1.47 µM) | 1 | 70 | 
Cn1nnnc1NC(=O)c1cc(=O)c2ccccc2o1 | > 18 | <0.005 | 0 | 
NC(=O)c1cc(=O)c2ccc(O)c(N)c2o1 | > 18 | <0.005 | 15 | 
O=C(Nc1nnn[nH]1)c1cc(=O)c2cc([N+](=O)[O-])ccc2o1 | 5.5 (≈ 18.2 µM) | 0.01 | 15 | 
Cn1nnc(NC(=O)c2cc(=O)c3ccccc3o2)n1 |  |  | 25 | 
O=c1c(/C=N/O)coc2ccccc12 | > 18 | 0.0006 | 25 | 
NCCCO.O=C(Nc1nnn[nH]1)c1oc2ccccc2c(=O)c1NCCCO | 0.024 | 0.67 | 100 | 
O=C(Nc1nccs1)c1cc(=O)c2ccccc2o1 | > 18 | <0.005 | 15 | 
NC(=O)c1cc(=O)c2cc(N)ccc2o1 | > 18 | <0.005 | 10 | 
O=C(Nc1nnn[nH]1)c1cc(=O)c2ccc(O)cc2o1 | 0.11 (≈ 0.403 µM) | 0.77 | 65 | 
O=C(O)c1ccc2occc(=O)c2c1 | > 18 | <0.005 | 0 | 
O=C([O-])c1cc(=O)c2c(OCC(O)COc3cccc4oc(C(=O)[O-])cc(=O)c34)cccc2o1.[Na+].[Na+] [CROMOLYN SODIUM] | 2.55 | 0.02 | 40 | 
O=C(/C=C/c1coc2ccccc2c1=O)Nc1nnn[nH]1 | 6 (≈ 21.2 µM) | <0.005 | 65 | 
CN(C(=O)c1cc(=O)c2ccccc2o1)c1nnn[nH]1 | > 18 | <0.005 | 0 | 
O=C(Nc1nnn[nH]1)c1coc(=O)c2ccccc12 | > 18 | <0.005 | 0 | 
O=C(O)CNC(=O)c1ccc2oc(C(=O)NCC(=O)O)cc(=O)c2c1 | > 18 | <0.005 | 10 | 
Cc1ccc2oc(C(=O)Nc3nnn[nH]3)cc(=O)c2c1 | 0.075 (≈ 0.277 µM) | 1.2 | 75 | 
Cc1ccc2c(=O)cc(C(=O)Nc3nnn[nH]3)oc2c1 | 0.58 (≈ 2.14 µM) | 0.19 | 75 | 
O=C(Nc1nnn[nH]1)c1ccc2occc(=O)c2c1 | 0.7 (≈ 2.72 µM) | 0.08 | 35 | 
O=C(Nc1nnn[nH]1)c1ccc2oc(C(=O)Nc3nnn[nH]3)cc(=O)c2c1 | 0.55 (≈ 1.49 µM) | 0.1 | 100 | 

SMILES | EC50 [1] [µg/mL] | fold change (potency relative to reference compound) [2] | inhibition in vivo at 1 mg/kg (Rattus norvegicus) [%] | inhibition (INH) (Rattus norvegicus) [%]
O=C(Nc1nnn[nH]1)c1ccc2oc(-c3nnn[nH]3)cc(=O)c2c1 | 0.055 (≈ 0.169 µM) | 1 | 70 | 
CNc1c(C(=O)Nc2nnn[nH]2)oc2ccccc2c1=O | 0.4 (≈ 1.4 µM) | 0.04 | 100 | 
Cc1oc2ccc(S(=O)(=O)Nc3nnn[nH]3)cc2c(=O)c1C | > 18 | <0.005 | 20 | 
Cc1ccc2c(=O)cc(C(=O)Nc3nnn[nH]3)oc2c1.NCCO | 0.16 | 0.75 |  | 80
N#Cc1ccc2oc(C(=O)Nc3nnn[nH]3)cc(=O)c2c1 | 2.3 (≈ 8.15 µM) | 0.03 | 100 | 
O=C(O)c1coc2ccccc2c1=O | > 18 | <0.005 | 20 | 
CN1CCN(C(=O)c2coc3ccccc3c2=O)CC1.Cl | 14 | 0.007 | 20 | 
CCOC(=O)c1cc(=O)c2cc(NC(=O)Cc3nnn[nH]3)ccc2o1 | 11 (≈ 32 µM) | 0.005 | 65 | 
COc1ccc2c(=O)cc(C(=O)Nc3nnn[nH]3)oc2c1 | 0.048 (≈ 0.167 µM) | 1.8 | 75 | 
CN1CCN(C(=O)c2cc(=O)c3ccccc3o2)CC1.Cl | > 18 | <0.005 | 0 | 
Cc1ccc2oc(C(=O)Nc3nnn[nH]3)c(-c3ccccc3)c(=O)c2c1 | 8 (≈ 23 µM) | 0.005 | 50 | 
O=C(Nc1nnn[nH]1)c1oc2ccccc2c(=O)c1Cl | 0.8 (≈ 2.74 µM) | 0.11 | 75 | 
O=C(Nc1nnn[nH]1)c1cc(=O)c2cc(-c3nnn[nH]3)ccc2o1 | 0.1 (≈ 0.307 µM) | 0.85 | 70 | 
O=C(Nc1nnn[nH]1)c1cc(=O)c2cc(Cl)ccc2o1 | 0.75 (≈ 2.57 µM) | 0.12 | 65 | 
O=C(NCCO)c1ccc2oc(C(=O)NCCO)cc(=O)c2c1 | > 18 | <0.005 | 15 | 
O=C(Nc1nnn[nH]1)c1coc2ccccc2c1=O | 0.033 (≈ 0.128 µM) | 0.48 | 65 | 
Cc1ccc2oc(C(=O)O)c(-c3ccccc3)c(=O)c2c1 | > 18 | <0.005 | 0 | 
O=C(Nc1nnn[nH]1)c1oc2ccccc2c(=O)c1N1CCOCC1 | > 18 | <0.005 | 10 | 
COc1ccc2c(=O)c(-c3ccccc3)c(C(=O)Nc3nnn[nH]3)oc2c1 | > 18 | <0.005 | 25 | 
CN1CCN(C(=O)/C=C/c2coc3ccccc3c2=O)CC1 | > 18 | <0.005 | 0 | 
O=C(Nc1nnn[nH]1)c1oc2ccccc2c(=O)c1NCCO | 0.085 (≈ 0.269 µM) | 0.18 | 100 | 
O=C(O)CCCCCNC(=O)c1cc(=O)c2ccccc2o1 | > 18 | <0.005 | 0 | 
